According to ChEMBL document CHEMBL2086372 (ACS Med Chem Lett, 2012):
pKi: −log10 of the molar value. The source made the active and inactive calls. No cut-off for these calls is given here.

Tests used:
[1] = Permeability of the compound at 10 uM after 4 hrs by PAMPA assay; type: ADME
Mus musculus [2] = experiment: Effect on morphine-dependence in CD1 mouse assessed as decrease in naloxone-precipitated teeth chatter at 0.05 mg/kg, ip administered chronically 15 mins prior to each morphine challenge relative to vehicle-treated control; type: functional, organism-based; set-up: dose 0.05 mg/kg
Method in brief: (§1)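 Acquisition of morphine dependence in mice, tested with repeated ip dosing (racemate 0.05 mg/kg, enantiomers 0.025 mg/kg). Withdrawal was precipitated by naloxone. Scored signs were jumping frequency and somatic signs (rearing, forepaw tremors, teeth chatter). Groups were compared with vehicle and with the morphine group.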

Mus musculus [3] = experiment: Effect on morphine-dependence in CD1 mouse assessed as decrease in naloxone-precipitated jumping at 0.05 mg/kg, ip administered acutely 15 mins prior to naloxone challenge relative to vehicle-treated control; type: functional, organism-based; set-up: dose 0.05 mg/kg
Method in brief: as §1, with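 “Expression” for “Acquisition”, “a single acute” for “repeated”, “dose” for “dosing”, “naloxone in control and morphine-treated mice.” for “naloxone.”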

Mus musculus [4] = experiment: Effect on morphine-dependence in CD1 mouse assessed as decrease in naloxone-precipitated forepaw tremors at 0.05 mg/kg, ip administered chronically 15 mins prior to each morphine challenge relative to vehicle-treated control; type: functional, organism-based; set-up: dose 0.05 mg/kg; method in brief: as §1
Mus musculus [5] = experiment: Effect on morphine-dependence in CD1 mouse assessed as decrease in naloxone-precipitated rearing at 0.05 mg/kg, ip administered chronically 15 mins prior to each morphine challenge relative to vehicle-treated control; type: functional, organism-based; set-up: dose 0.05 mg/kg; method in brief: as §1
Mus musculus [6] = experiment: Effect on morphine-dependence in CD1 mouse assessed as decrease in naloxone-precipitated jumping at 0.05 mg/kg, ip administered chronically 15 mins prior to each morphine challenge relative to vehicle-treated control; type: functional, organism-based; set-up: dose 0.05 mg/kg; method in brief: as §1
[7] = Aqueous solubility of the compound after 1 hr at pH 7.4; type: physicochemical; settings: buffer, pH 7.4, 1 h
Mus musculus [8] = experiment: Antidepressant activity in CD1 mouse assessed as decrease in immobility time at 0.05 mg/kg, ip after 15 mins by forced swim test relative to vehicle-treated control; type: functional, organism-based; set-up: dose 0.05 mg/kg
Method in brief: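 Mouse forced swimming test with immobility time as the read-out. Single ip doses were 0.012, 0.025, 0.05, 0.2 or 0.5 mg/kg, with fluoxetine 20 mg/kg ip as reference. Results are compared against vehicle-treated mice and given as means ± SEMs of 8–9 animals.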

[9] = target: T1, 5-hydroxytryptamine receptor 1A (Homo sapiens, UniProt P08908); experiment: Displacement of [3H]8-OH-DPAT from human 5HT1A receptor expressed in HeLa cells after 30 mins; type: cell-based
T1 sequence (P08908 whole entry): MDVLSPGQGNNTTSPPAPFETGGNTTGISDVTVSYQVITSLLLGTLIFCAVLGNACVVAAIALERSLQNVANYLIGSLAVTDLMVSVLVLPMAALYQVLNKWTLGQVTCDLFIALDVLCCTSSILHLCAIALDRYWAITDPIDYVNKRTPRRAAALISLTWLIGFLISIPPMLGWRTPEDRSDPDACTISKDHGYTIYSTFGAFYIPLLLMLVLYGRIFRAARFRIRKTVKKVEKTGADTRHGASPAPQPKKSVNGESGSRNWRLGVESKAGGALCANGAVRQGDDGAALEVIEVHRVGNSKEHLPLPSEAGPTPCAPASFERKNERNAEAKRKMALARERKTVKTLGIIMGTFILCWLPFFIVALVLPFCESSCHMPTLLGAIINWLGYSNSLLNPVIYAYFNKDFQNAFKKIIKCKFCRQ
Method in brief: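 pKi is derived from displacement of [3H]-8-OH-DPAT binding at human cloned 5-HT1A receptor. Values are means ± SEMs of 3–6 separate experiments.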

Mus musculus [10] = experiment: Effect on morphine-dependence in CD1 mouse assessed as decrease in naloxone-precipitated forepaw tremors at 0.05 mg/kg, ip administered acutely 15 mins prior to naloxone challenge relative to vehicle-treated control; type: functional, organism-based; set-up: dose 0.05 mg/kg
Method in brief: as §1, with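 “Expression” for “Acquisition”, “a single acute” for “repeated”, “dose” for “dosing”, “naloxone in control and morphine-treated mice.” for “naloxone.”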

Mus musculus [11] = experiment: Effect on morphine-dependence in CD1 mouse assessed as decrease in naloxone-precipitated teeth chatter at 0.05 mg/kg, ip administered acutely 15 mins prior to naloxone challenge relative to vehicle-treated control; type: functional, organism-based; set-up: dose 0.05 mg/kg
Method in brief: as §1, with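 “Expression” for “Acquisition”, “a single acute” for “repeated”, “dose” for “dosing”, “naloxone in control and morphine-treated mice.” for “naloxone.”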

Mus musculus [12] = experiment: Effect on morphine-dependence in CD1 mouse assessed as decrease in naloxone-precipitated rearing at 0.05 mg/kg, ip administered acutely 15 mins prior to naloxone challenge relative to vehicle-treated control; type: functional, organism-based; set-up: dose 0.05 mg/kg
Method in brief: as §1, with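 “Expression” for “Acquisition”, “a single acute” for “repeated”, “dose” for “dosing”, “naloxone in control and morphine-treated mice.” for “naloxone.”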

[13] = target: T2, Alpha-2C adrenergic receptor (Homo sapiens) (UniProt P18825); experiment: Agonist activity at human alpha2C adrenoceptor expressed in CHO cells assessed as extracellular acidification measured after 4 mins by cytosensor microphysiometric analysis relative to control; type: functional, cell-based
T2 sequence (whole entry): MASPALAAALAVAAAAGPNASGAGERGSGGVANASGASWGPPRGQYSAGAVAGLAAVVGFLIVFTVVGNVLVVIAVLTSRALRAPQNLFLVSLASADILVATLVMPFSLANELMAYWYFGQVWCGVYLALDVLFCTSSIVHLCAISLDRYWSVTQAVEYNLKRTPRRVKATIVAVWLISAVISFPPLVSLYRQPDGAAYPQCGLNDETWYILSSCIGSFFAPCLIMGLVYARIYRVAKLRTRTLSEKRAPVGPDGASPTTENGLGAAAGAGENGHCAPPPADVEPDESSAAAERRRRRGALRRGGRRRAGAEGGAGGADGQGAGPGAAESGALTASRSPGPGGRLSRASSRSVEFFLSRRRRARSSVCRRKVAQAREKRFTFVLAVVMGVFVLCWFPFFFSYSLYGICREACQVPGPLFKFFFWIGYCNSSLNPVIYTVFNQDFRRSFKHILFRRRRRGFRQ
Method in brief: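 Binding and functional assays run on CHO cells expressing recombinant human α2-AR subtypes. Functional read-outs are agonist potency (pEC50) with intrinsic activity (ia), or antagonist pKb. Affinity is reported as pKi. Values are means ± SEMs of 3–6 separate experiments.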

In the case of CC(Oc1ccccc1CC1CC1)C1=NCCN1 (racemic) [CYCLOMETHYLINE], the permeability [1] was “permeable”, the Activity (Mus musculus [2]) was “Active” and the Activity (Mus musculus [3]) was “Active”. The Activity (Mus musculus [4]) was “Active”, the Activity (Mus musculus [5]) was “Active” and the Activity (Mus musculus [6]) was “Active”. The solubility [7] was “soluble”, the Activity (Mus musculus [8]) was “Active” and the pKi [9] was 7.98. The Activity (Mus musculus [10]) was “Active”, the Activity (Mus musculus [11]) was “Active” and the Activity (Mus musculus [12]) was “Active”. For the same compound, the Intrinsic activity [13] was 0.8.
